Measurements: ChEMBL document CHEMBL1806374, “Synthesis, characterization and cytotoxicity of some novel 1,3-disubstituted-2,3-dihydro-2-iminobenzimidazoles” (Eur J Med Chem, 2011)

Legend:
[1] = Antiproliferative activity against at human Splenocytes after 24 hrs by MTS assay; assay type: cell-based; settings: Splenocyte
Procedure, shortened: (§1)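 Cells were seeded at 2 × 10⁴ per well. After 24 h the monolayers were washed and overlaid with medium containing compound, from a 0.5 mg/ml DMSO stock diluted 1:10 to 1:10 000. Untreated medium served as control. After 24 h, MTS was added for 2 h at 37 °C in 5% CO2, and A490 was read. Viability was expressed as % of control, averaged over three independent assays, and IC50/EC50 were taken from the plotted curves.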

[2] = test system: MDA-MB-231; assay: Cytotoxicity against human MDA-MB-231 cells after 24 hrs by MTS assay; assay type: functional, cell-based; settings: MDA-MB-231, 24 h; procedure, shortened: as §1
[3] = test system: HT-29; assay: Antiproliferative activity against human HT-29 cells after 24 hrs by MTS assay; assay type: functional, cell-based; settings: HT-29, 24 h; procedure, shortened: as §1
[4] = test system: HT-29; assay: Cytotoxicity against human HT-29 cells after 24 hrs by MTS assay; assay type: functional, cell-based; settings: HT-29, 24 h; procedure, shortened: as §1
[5] = test system: MDA-MB-231; assay: Antiproliferative activity against human MDA-MB-231 cells after 24 hrs by MTS assay; assay type: functional, cell-based; settings: MDA-MB-231, 24 h; procedure, shortened: as §1
[6] = Cytotoxicity against human Splenocytes after 24 hrs by MTS assay; assay type: cell-based; settings: Splenocyte; procedure, shortened: as §1

EC50 [3] [nM] | EC50 [5] [nM] | SMILES | EC50 [1] [nM] | IC50 [2] [nM] | IC50 [4] [nM] | IC50 [6] [nM]
2.37 |  | CCOC(=O)Cn1c(=N)n(CC(=O)OCC)c2ccccc21 | 14.3 | 1.15 |  | 
 | 1.39 | N=c1n(CCCc2ccccc2)c2ccccc2n1CCCc1ccccc1 | 14.1 |  | 9.26 | 
5.68 | 2.02 | CCOC(=O)C(C)N1C2=NC(=O)C(C)N2c2ccccc21 (stereo not drawn) | 0.542 |  |  | 
 |  | N=c1n(CC(=O)NCCCN)c2ccccc2n1CC(=O)NCCCN | 0.05 | 0.123 | 0.56 | 
0.205 |  | N=c1n(CC(=O)NCc2ccccc2)c2ccccc2n1CC(=O)NCc1ccccc1 | 7.74 | 1.65 |  | 
 | 1.59 | CN1CCN(C(=O)Cn2c(=N)n(CC(=O)N3CCN(C)CC3)c3ccccc32)CC1 |  |  | 0.013 | 1.38
4.3 |  | N=c1n(CC(=O)N/N=C/c2ccc(F)cc2)c2ccccc2n1CC(=O)N/N=C/c1ccc(F)cc1 | 16.9 |  |  | 
3.51 | 0.002 | N=c1n(CC(=O)N/N=C/c2cccc(F)c2)c2ccccc2n1CC(=O)N/N=C/c1cccc(F)c1 | 11 |  |  | 
